Test results published in ChEMBL document CHEMBL2176935, “Discovery and lead optimization of a novel series of CC chemokine receptor 1 (CCR1)-selective piperidine antagonists via parallel synthesis” (J Med Chem, 2012).
Values after ≈ are worked out from the molar mass of the structure shown.

Legend:
[1] = Clearance in mouse at 2.5 mg/kg, iv; type: ADME, organism-based; set-up: dose 2.5 mg/kg, route intravenous; details: in vivo
[2] = Half life in mouse at 2.5 mg/kg, iv; type: ADME, organism-based; set-up: dose 2.5 mg/kg, route intravenous; details: in vivo
[3] = Cmax in mouse at 5.2 mg/kg, po; type: ADME, organism-based; set-up: dose 5.2 mg/kg, route oral; details: in vivo
[4] = Half life in mouse at 5.2 mg/kg, po; type: ADME, organism-based; set-up: dose 5.2 mg/kg, route oral; details: in vivo
[5] = Thermodynamic solubility in pH 6.5 potassium phosphate buffer by HPLC method; type: physicochemical; details: read-out: Therm_solubility
Method in brief: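 Thermodynamic equilibrium solubility. Compound standard dissolved in methanol, with DMSO added if needed, and mixed 1:1 with 50 mM potassium phosphate pH 6.5. Vortexed, sonicated 30 s, shaken 15−24 h at room temperature, centrifuged. Quantified by HPLC-UV at 210 or 254 nm against a calibration curve.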

Cytochrome P450 3A4 = Cytochrome P450 3A4 (Homo sapiens, UniProt P08684); assay: Inhibition of recombinant CYP3A4 expressed in baculovirus-infected insect cells using fluorogeinc substrate; type: ADME
Method in brief: (§1)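 Recombinant CYP Supersomes premixed with fluorogenic substrate in potassium phosphate buffer and prewarmed 30 min at 37 °C with test substance. Reaction started with NADPH-regenerating system, incubated at 37 °C, then quenched with 80% acetonitrile/20% 0.5 M TRIS-base.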

Cytochrome P450 2D6 = Cytochrome P450 2D6 (Homo sapiens, UniProt P10635); assay: Inhibition of recombinant CYP2D6 expressed in baculovirus-infected insect cells using fluorogeinc substrate; type: ADME; method in brief: as §1
[6] = AUC in mouse at 2.5 mg/kg, iv; type: ADME, organism-based; set-up: dose 2.5 mg/kg, route intravenous; details: plasma
Cytochrome P450 2C9 = Cytochrome P450 2C9 (Homo sapiens, UniProt P11712); assay: Inhibition of recombinant CYP2C9 expressed in baculovirus-infected insect cells using fluorogeinc substrate; type: ADME; method in brief: as §1
[7] = target: Voltage-gated inwardly rectifying potassium channel KCNH2 (Homo sapiens, UniProt Q12809); assay: Inhibition of human ERG expressed in HEK293 cells assessed as reduction in peak tail current by whole cell patch clamp assay; type: cell-based
Method in brief: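 Whole-cell patch clamp on HEK-293 cells stably expressing the hERG α subunit. Inhibition measured on peak tail current. Aqueous buffer at pH 7.4, room temperature, no protein present.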

[8] = target: T1, C-C chemokine receptor type 1 (Homo sapiens, UniProt P32246); assay: Antagonist activity at CCR1 in human THP1 cells assessed as inhibition of CK-8beta-induced calcium flux by FLIPR; type: functional, cell-based, THP-1
T1 sequence (P32246 whole entry): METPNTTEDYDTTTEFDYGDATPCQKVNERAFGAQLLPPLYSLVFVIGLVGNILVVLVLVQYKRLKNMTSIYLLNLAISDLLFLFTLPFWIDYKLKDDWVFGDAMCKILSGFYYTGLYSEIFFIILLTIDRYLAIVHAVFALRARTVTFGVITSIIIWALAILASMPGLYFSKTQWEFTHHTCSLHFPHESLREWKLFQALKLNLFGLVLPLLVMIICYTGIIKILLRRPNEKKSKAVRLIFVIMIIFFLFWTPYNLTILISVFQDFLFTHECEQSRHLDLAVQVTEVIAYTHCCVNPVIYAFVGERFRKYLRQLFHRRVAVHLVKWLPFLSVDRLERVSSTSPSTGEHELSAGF

Liver = assay: Stability in mouse liver microsomes assessed as compound remaining; type: ADME, Microsome
[9] = target: C-C chemokine receptor type 5 (Homo sapiens, UniProt P51681); assay: Displacement of [125I]MIP-1beta from human CCR5 expressed in HT1080 cells by scintillation counting; type: cell-based, HT-1080
Method in brief: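 SPA using membranes from HT1080 cells stably expressing RAGE-activated human CCR5, 10 μg protein per well, with PVT-WGA-PS beads. Compound 11-point 3-fold dilutions, 40 μM to 0.7 nM final. 125I-MIP-1β at 0.1 nM final. Incubated 4 h at room temperature, read on TopCount.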

Chemokine receptor = target: T2, Chemokine receptor (Oryctolagus cuniculus, UniProt Q9MYJ9); assay: Displacement of [125I]MIP-1alpha from CCR1 in rabbit PBMCs incubated for 60 mins
T2 sequence (Q9MYJ9 whole entry): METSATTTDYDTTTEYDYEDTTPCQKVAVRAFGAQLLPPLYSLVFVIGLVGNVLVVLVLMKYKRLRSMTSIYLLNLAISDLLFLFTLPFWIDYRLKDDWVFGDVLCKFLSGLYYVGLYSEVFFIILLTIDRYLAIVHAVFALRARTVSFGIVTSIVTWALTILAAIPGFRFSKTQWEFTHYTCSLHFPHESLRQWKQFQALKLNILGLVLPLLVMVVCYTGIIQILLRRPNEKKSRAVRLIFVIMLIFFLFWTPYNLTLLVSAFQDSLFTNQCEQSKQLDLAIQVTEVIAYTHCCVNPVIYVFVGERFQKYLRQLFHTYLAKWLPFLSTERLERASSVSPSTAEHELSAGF
Method in brief: (§2)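 Cross-species binding using human 125I-MIP-1α at 0.08 nM final. Nonspecific binding measured with excess unlabeled ligand. Incubated 60 min at room temperature, washed, air-dried, filters gamma-counted. Cells were the mouse WEHI 274.1 line, rat thioglycollate-elicited peritoneal cells, and rabbit peripheral blood mononuclear cells.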

[10] = target: T3, C-C chemokine receptor type 1 (Mus musculus, UniProt P51675); assay: Displacement of [125I]MIP-1alpha from CCR1 in mouse WEHI 274.1 cells incubated for 60 mins; type: cell-based; method in brief: as §2
T3 sequence (P51675 whole entry): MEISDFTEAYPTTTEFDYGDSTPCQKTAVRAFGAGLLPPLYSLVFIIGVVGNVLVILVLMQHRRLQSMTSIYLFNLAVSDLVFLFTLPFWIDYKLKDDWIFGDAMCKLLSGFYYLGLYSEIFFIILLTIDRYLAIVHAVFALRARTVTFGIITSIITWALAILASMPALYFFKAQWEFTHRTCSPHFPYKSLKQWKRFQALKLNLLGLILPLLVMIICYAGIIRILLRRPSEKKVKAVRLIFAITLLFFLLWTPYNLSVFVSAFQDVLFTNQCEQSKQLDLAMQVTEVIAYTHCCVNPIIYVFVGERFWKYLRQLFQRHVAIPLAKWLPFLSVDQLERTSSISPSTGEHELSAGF

[11] = target: T4, C-C chemokine receptor type 1 (Rattus norvegicus, UniProt A6I4C9); assay: Displacement of [125I]MIP-1alpha from CCR1 in rat thioglycolate-elicited peritoneal cells incubated for 60 mins; method in brief: as §2
T4 sequence (A6I4C9 whole entry): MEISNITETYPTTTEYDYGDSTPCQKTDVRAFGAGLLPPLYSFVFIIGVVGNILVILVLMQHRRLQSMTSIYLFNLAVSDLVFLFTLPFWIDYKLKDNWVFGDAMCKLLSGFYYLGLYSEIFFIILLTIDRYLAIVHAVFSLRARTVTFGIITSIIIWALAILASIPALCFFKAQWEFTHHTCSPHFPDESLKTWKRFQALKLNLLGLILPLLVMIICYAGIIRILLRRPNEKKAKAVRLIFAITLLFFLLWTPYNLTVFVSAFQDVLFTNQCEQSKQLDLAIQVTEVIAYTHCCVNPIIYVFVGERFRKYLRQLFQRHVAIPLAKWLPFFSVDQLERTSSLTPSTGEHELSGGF

Liver microsomes [12] = assay: Stability in rat liver microsomes assessed as compound remaining; type: ADME, Microsome
[13] = Volume of distribution at steady state in mouse at 2.5 mg/kg, iv; type: ADME, organism-based; set-up: dose 2.5 mg/kg, route intravenous; details: in vivo, read-out: Vdss
[14] = target: T1, C-C chemokine receptor type 1; assay: Antagonist activity at CCR1 in human THP1 cells assessed as inhibition of MIP-1alpha-induced calcium flux by FLIPR; type: functional, cell-based, THP-1
Method in brief: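 THP-1 cells loaded with fluo-3 AM and resuspended in assay buffer containing probenecid. Calcium flux was followed on FLIPR after adding MIP-1α at 20 nM. Compound effect was taken as the change in base-to-peak excursion relative to control. Run in duplicate.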

[15] = Oral bioavailability life in mouse at 5.2 mg/kg; type: ADME, organism-based; details: in vivo
[16] = AUC in mouse at 5.2 mg/kg, po; type: ADME, organism-based; set-up: dose 5.2 mg/kg, route oral; details: plasma
[17] = target: C-C chemokine receptor type 2 (Homo sapiens, UniProt P41597); assay: Displacement of [125I]MCP1 from CCR2 in human THP1 cells; type: cell-based, THP-1
Cytochrome P450 2C19 = Cytochrome P450 2C19 (Homo sapiens, UniProt P33261); assay: Inhibition of recombinant CYP2C19 expressed in baculovirus-infected insect cells using fluorogeinc substrate; type: ADME; method in brief: as §1
Liver microsomes [18] = assay: Stability in human liver microsomes assessed as compound remaining; type: ADME, Microsome
[19] = target: C-C chemokine receptor type 3 (Homo sapiens, UniProt P51677); assay: Displacement of [125I]eotaxin from human CCR3 expressed in CHO CCR3/2 chimeric cells by scintillation counting; type: cell-based
Method in brief: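 Compound 11-point 3-fold dilutions, 40 μM to 0.7 nM final. 125I-Eotaxin at 0.2 nM final. Incubated 3 h at room temperature; nonspecific binding set with 100 nM eotaxin. Duplicates.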

[20] = target: T1, C-C chemokine receptor type 1; assay: Displacement of [125I]MIP-1alpha from CCR1 in human THP1 cells; type: cell-based, THP-1
Method in brief: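 THP-1 cells, 1 × 105, mixed with WGA PS SPA beads in RPMI 1640 (no phenol red) with 50 mM HEPES, 5 mM MgCl2, 1 mM CaCl2, 0.1% BSA. Compound in 3-fold dilutions, 8 μM to 140 pM final. [125I]-MIP-1α at 0.1 nM final. Incubated 12 h at room temperature, imaged by LEADseeker. Duplicates; IC50 from four-parameter logistic fit after nonspecific correction.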

Sequence of Cytochrome P450 3A4 (P08684 whole entry): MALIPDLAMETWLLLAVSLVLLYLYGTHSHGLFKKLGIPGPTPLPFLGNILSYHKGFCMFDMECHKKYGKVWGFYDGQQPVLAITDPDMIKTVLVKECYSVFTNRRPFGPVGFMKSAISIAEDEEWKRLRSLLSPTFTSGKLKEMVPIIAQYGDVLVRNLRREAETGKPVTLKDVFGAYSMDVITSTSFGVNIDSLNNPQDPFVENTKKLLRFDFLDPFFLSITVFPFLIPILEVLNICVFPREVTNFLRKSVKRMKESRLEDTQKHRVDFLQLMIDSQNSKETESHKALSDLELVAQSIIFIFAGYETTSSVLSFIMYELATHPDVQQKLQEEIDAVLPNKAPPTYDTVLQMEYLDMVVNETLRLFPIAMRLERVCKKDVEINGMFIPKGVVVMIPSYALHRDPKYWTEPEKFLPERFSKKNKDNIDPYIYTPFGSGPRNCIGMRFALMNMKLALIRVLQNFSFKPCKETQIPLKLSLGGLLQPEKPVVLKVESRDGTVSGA
Sequence of Cytochrome P450 2C9 (P11712 whole entry): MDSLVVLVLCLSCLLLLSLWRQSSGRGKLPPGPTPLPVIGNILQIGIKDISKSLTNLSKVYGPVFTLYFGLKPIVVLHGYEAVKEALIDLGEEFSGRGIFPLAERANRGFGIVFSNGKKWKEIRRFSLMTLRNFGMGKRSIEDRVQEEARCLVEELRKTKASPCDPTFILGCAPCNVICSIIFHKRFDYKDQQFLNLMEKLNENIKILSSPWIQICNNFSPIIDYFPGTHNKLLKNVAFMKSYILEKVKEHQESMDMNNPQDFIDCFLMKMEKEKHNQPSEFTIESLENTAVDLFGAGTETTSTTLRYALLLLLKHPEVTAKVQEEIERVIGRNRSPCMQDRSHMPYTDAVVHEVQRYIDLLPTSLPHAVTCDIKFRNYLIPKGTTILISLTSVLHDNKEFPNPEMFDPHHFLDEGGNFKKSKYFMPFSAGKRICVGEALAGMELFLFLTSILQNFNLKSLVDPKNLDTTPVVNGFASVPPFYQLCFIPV
Sequence of C-C chemokine receptor type 2 (P41597 whole entry): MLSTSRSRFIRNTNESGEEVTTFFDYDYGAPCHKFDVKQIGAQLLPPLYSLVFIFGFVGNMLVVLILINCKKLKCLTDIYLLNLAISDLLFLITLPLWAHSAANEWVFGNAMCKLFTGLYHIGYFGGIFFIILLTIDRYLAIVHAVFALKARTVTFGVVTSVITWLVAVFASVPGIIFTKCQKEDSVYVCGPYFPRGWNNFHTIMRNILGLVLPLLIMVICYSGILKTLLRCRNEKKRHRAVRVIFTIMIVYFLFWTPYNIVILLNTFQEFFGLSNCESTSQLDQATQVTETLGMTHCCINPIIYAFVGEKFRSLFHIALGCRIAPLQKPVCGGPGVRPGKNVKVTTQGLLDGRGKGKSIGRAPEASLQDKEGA
Sequence of Cytochrome P450 2D6 (P10635 whole entry): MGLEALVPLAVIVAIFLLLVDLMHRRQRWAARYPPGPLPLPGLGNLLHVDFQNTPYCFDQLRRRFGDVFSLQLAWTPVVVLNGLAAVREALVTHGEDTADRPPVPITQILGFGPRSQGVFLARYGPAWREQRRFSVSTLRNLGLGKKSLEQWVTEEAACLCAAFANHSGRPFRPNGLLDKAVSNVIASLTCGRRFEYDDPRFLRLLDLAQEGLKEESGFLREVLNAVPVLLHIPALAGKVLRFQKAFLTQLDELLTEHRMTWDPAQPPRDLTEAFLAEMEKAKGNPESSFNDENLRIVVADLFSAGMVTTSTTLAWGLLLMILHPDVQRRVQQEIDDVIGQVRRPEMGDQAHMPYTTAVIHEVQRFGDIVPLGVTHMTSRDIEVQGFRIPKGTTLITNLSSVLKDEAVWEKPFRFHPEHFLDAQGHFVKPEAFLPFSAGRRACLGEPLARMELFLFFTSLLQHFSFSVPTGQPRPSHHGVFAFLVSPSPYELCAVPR
Sequence of Cytochrome P450 2C19 (P33261 whole entry): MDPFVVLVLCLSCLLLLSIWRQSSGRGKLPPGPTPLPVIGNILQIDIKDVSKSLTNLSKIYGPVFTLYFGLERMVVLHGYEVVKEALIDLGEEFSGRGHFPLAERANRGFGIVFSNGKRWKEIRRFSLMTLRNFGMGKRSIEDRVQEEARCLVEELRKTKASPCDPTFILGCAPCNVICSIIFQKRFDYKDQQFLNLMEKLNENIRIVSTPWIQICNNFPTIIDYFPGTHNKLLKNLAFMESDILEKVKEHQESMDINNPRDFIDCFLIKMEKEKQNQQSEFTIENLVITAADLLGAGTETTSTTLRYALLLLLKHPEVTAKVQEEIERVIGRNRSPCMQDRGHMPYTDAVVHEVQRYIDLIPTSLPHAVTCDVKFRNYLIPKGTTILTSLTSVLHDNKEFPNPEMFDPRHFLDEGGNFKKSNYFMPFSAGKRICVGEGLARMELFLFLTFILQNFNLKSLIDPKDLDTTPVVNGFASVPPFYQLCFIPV
Sequence of C-C chemokine receptor type 5 (P51681 whole entry): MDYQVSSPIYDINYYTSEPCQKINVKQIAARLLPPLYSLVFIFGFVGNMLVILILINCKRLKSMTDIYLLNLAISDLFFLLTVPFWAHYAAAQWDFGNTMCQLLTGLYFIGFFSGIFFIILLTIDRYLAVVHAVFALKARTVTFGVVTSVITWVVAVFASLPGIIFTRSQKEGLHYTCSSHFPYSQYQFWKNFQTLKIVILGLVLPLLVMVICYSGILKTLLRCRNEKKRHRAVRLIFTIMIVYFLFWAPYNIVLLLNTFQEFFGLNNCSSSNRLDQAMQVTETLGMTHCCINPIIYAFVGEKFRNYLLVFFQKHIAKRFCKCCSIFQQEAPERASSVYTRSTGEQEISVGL
Sequence of C-C chemokine receptor type 3 (P51677 whole entry, looked up): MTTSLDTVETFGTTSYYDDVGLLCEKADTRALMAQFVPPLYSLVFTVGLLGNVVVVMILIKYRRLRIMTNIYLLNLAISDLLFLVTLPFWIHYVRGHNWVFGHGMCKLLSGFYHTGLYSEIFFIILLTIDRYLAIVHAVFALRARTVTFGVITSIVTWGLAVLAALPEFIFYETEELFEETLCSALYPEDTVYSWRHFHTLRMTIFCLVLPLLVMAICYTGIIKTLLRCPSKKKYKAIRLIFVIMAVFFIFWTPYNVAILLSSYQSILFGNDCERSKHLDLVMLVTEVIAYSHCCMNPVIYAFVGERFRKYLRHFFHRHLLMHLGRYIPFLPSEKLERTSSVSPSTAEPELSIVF
Sequence of Voltage-gated inwardly rectifying potassium channel KCNH2 (Q12809 whole entry): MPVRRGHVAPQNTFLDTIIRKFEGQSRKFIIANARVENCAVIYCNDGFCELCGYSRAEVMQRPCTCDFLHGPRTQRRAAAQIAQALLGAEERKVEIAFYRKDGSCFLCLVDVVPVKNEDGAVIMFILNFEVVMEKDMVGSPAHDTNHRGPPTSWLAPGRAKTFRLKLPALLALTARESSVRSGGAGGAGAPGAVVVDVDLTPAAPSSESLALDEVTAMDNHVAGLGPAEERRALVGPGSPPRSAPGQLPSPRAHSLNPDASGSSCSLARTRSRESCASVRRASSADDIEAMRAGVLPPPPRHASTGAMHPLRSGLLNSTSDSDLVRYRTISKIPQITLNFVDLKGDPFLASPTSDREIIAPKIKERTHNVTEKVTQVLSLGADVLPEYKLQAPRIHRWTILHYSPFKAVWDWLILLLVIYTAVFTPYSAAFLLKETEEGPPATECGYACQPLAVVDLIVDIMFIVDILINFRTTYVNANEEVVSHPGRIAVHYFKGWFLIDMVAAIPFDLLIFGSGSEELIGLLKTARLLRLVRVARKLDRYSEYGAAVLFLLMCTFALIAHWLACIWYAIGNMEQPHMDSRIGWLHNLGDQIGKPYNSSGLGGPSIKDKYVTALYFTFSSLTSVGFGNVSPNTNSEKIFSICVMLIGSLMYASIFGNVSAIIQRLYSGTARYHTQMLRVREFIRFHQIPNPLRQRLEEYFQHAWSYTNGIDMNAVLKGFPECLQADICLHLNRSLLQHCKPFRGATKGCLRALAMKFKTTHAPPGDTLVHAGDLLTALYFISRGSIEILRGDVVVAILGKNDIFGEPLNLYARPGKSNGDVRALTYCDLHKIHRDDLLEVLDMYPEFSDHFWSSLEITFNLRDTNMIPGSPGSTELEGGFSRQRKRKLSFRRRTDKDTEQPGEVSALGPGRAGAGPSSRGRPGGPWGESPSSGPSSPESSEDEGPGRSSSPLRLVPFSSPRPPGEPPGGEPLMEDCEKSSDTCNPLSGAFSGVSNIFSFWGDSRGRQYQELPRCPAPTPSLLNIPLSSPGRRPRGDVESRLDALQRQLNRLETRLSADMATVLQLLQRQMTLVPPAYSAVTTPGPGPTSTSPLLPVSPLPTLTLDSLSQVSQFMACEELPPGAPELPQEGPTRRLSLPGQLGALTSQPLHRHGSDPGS

clearance [1]: 12.5 mL/min/kg
half-life [2]: 6.9 h
Cmax [3]: 3.1 µM
half-life [4]: 5.2 h
solubility thermodynamic [5]: 1 µg/mL (≈ 2.51 µM)
IC50 (Cytochrome P450 3A4): > 40 µM
IC50 (Cytochrome P450 2D6): > 40 µM
AUC [6]: 5.9 µM·h
IC50 (Cytochrome P450 2C9): > 40 µM
IC50 [8]: 0.085 µM
Stability (Liver): 73%
IC50 [9]: > 20 µM
IC50 (Chemokine receptor): 0.55 µM
IC50 [10]: > 25 µM
IC50 [11]: > 30 µM
Stability (Liver microsomes [12]): 83%
Vd [13]: 4.8 L/kg
IC50 [14]: 0.015 µM
bioavailability [15]: 52%
AUC [16]: 6.6 µM·h
IC50 [17]: > 20 µM
IC50 (Cytochrome P450 2C19): > 40 µM
Stability (Liver microsomes [18]): 100%
IC50 [19]: > 30 µM
IC50 [20]: 0.028 µM
Structure (SMILES): CC(C)[C@@H](NC(=O)c1ccccc1)C(=O)N1CCC(c2ccc(Cl)cc2)CC1
IC50 [7]: 7 µM
